Only some compounds are listed: those with a hit (about 0.35% of all), similar ones and a draw of the others.
TNAP inh hi DEA = human TNAP enzyme inhibitors, primary screen, biochemical, luminescent, high phosphate acceptor level, uHTS. 200,000 tested, 0.03% active. Alkaline phosphatase, tissue-nonspecific isozyme (Homo sapiens), P05186. AID 1135, 2008. inhibition, % at 20 µM. purified TNAP, CDP-star luminescence, 1 M DEA;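 active means over 50% inhibition of tissue-nonspecific alkaline phosphatase at 20 µM in the single-dose screen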;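 further: plate controls were DMSO wells for no effect and EDTA-quenched wells as full inhibition for full effect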
PKD1 inh = inhibitors of human PKD1 kinase, biochemical, fluorescence polarization; 200,000 tested, 0.056% active; inhibition, % (concentration not given with the values); PKD1 kinase fluorescence polarization assay; AID 797, 2007; Serine/threonine-protein kinase D1 (Homo sapiens), Q15139; in the data active means inhibition above about 50%
TNAP act hi DEA = TNAP activators at high phosphate acceptor level, primary screen, biochemical, luminescence, uHTS; AID 1136, 2008; activation factor at 20 µM; purified TNAP, CDP-star luminescence, 1 M DEA, 30 min; hits give high values; 0 = EDTA background, 1 = DMSO-only activity; 200,000 tested, under 10 active;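 active means activation factor at least 2 at 20 µM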
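Test system – human TNAP · Doses – 20 µM single point · Incubation – 30 min, room temperature · Signal – luminescent substrate turnover signal · Read-out basis – activation factor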
TNAP inh no acc = human TNAP enzyme inhibitors, primary screen, biochemical, luminescent, no phosphate acceptor, uHTS | inhibition, % at 20 µM | 200,000 tested, 0.26% active | purified TNAP, CDP-star luminescence, 30 min;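 active means tissue-nonspecific alkaline phosphatase inhibition above about 50% at 20 µM in the single-dose screen, limit read from the data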;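 further: 0% = DMSO negative control and 100% = EDTA positive control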
PKD FP artifact = fluorescence polarization interference in PKD1 assay, artefact control for PKD1 inhibitor project, biochemical, 140K library; shares compounds with PKD1 inh; 85 tested, under 10 active; inhibition, % at 10 µM; PKD1 FP assay interference counter-screen; call rule not given here
Active calls of the source: *.

SMILES	TNAP inh hi DEA	PKD1 inh	TNAP act hi DEA	TNAP inh no acc	others
O=C(N/N=C/C1C(=O)NC(=S)N(c2ccccc2)C1=O)c1cc(Br)c(O)c(Br)c1 (configuration not stated)	0	-7	1	75*
CCn1c(O)c(/C=N/NC(=O)c2ccncc2)c(=O)[nH]c1=S	8	4	0.9	84*
COc1cc(CC2(CCc3ccncc3)C(=O)NC(=O)NC2=O)cc(OC)c1OC	-4	2	1	-8
CC1(C)OC(c2ccccc2)=C/C(=C/C=C2C(=O)NC(=S)NC2=O)O1	10	-7	0.9	59*
CCc1ccc(-n2c(O)c(/C=N/NC(=O)c3ccncc3)c(=O)[nH]c2=O)cc1	-2	-4	1	-14
Cc1c2ccncc2c(C)c2c1[nH]c1ccccc12	-1	87*	1	-15
CN1/C(=C\C=C2C(=O)NC(=S)NC2=O)C(C)(C)c2ccccc21	47	-13	0.5	35
O=C1Nc2ccccc2/C1=C/c1cnc[nH]1	0	69*	1	-13	PKD FP artifact=-24
CCN(CC)P(=O)(NC(=O)C(Cl)(Cl)Cl)N(CC)CC.[Cl-].[Cl-].[Cl-].[Nd+3]	0	7	1	-2
O=C(c1cccn2c(=O)c3cc(Cl)ccc3nc12)N1CCC2(CC1)OCCO2	-5	0	1.1	-20
Cc1cccc(N2C(=O)/C(=C/c3ccc(N4CCN(C)CC4)o3)C(=O)NC2=S)c1C	32	-14	0.7	51*
O=C(Cc1cccs1)N1CCC2(CC1)OCCO2	-6	-12	1.1	-8
Fc1ccc(CCNCc2ccc(Cl)c(Cl)c2)cc1	-3	-8	1	-12
CC(C)c1ccc(N2C(=O)NC(=O)/C(=C/C=C/c3ccco3)C2=O)cc1	-1	-9	1	12
c1ccc2c(c1)[nH]c1cnccc12	3	-3	1	-6
O=c1[nH]c(O)c(/C=C2\C=NN=C2c2ccccc2)c(=O)[nH]1	1	-10	1	51*
O=c1c2ccccc2nc(/C=C/c2ccc([N+](=O)[O-])o2)n1-c1ccc(O)cc1	7	-2	0.9	14
CCC(C)n1c(O)c(/C=N/NC(=O)c2ccncc2)c(=O)[nH]c1=S (configuration not stated)	-3	8	1	75*
COc1cc2c(cc1OC)-c1c(OC)c(OC)c(OC)c3ccnc(c13)C2=O	15	50*	0.8	9	PKD FP artifact=-18
O=C1NC(=O)N(c2ccc3c(c2)OCO3)C(=O)/C1=C\c1ccc(N2CCCCC2)o1	42	-16	0.6	40
CCCCC(=O)N/N=C/c1c(O)n(Cc2ccco2)c(=O)[nH]c1=O	1	-6	1	69*
CCc1ccccc1N1C(=O)/C(=C/c2ccc(N3CCN(C)CC3)o2)C(=O)NC1=S	44	-13	0.6	51*

From PubChem
